Assay results gathered from unrelated publications.
Lines come from different studies, so protocols differ.
PRKCB: Protein kinase C beta type (PRKCB, Homo sapiens, UniProt P05771)
ADRA2A: Alpha-2A adrenergic receptor (ADRA2A, Homo sapiens, UniProt P08913)
KMT5A: N-lysine methyltransferase KMT5A (KMT5A, Homo sapiens, UniProt Q9NQR1)
CCKAR: Cholecystokinin receptor type A (CCKAR, Homo sapiens, UniProt P32238)

SMILES	target	assay	test system	setting	inhibition
COc1cc2ncnc(Nc3ccc(Oc4ccccc4)c(C)c3C)c2cc1OC	PRKCB	enzyme activity, inhibitor		1 µM	9%
Oc1cccc(Nc2nc(-c3ccc(F)cc3F)cs2)c1	ADRA2A	cell-free assay		10 µM	-22.5%
CN(C)C1CCN(CC#Cc2nn(C3CCCC3)c3nc(NCc4ccccc4)ncc23)C1 (centres unmarked)	cAMP-dependent protein kinase catalytic subunit alpha (PRKACA, Homo sapiens, UniProt P17612)	enzyme activity, inhibitor, FRET		10 µM	12%
O=C(O[C@@H]1Cc2c(O)cc(O)cc2O[C@@H]1c1cc(O)c(O)c(O)c1-c1c([C@H]2Oc3cc(O)cc(O)c3C[C@H]2O)cc(O)c(O)c1O)c1cc(O)c(O)c(O)c1	KMT5A	cell-free assay		10 µM	17%
O=C(c1ccc(Cl)cc1)N(Cc1ccccc1)C1CCCCC1	CCKAR	cell-free assay		10 µM	-9.6%
Cc1ccc(CNC(=O)[C@H](CCc2ccccc2)NC(=O)[C@H](CCc2ccccc2)NC(=O)[C@H](CCc2ccccc2)NC(=O)c2cnc(C)cn2)cc1	Plasminogen (PLG, Homo sapiens, UniProt P00747)	enzyme activity, inhibitor		100 µM	-20%
Cc1ccc(Nc2nccc(N(C)c3ccc4c(C)n(C)nc4c3)n2)cc1S(N)(=O)=O	PRKCB	enzyme activity, inhibitor		10 µM	5%
O=C(c1ccc(F)cc1)N(Cc1ccccc1)C1CCCCC1	ADRA2A	cell-free assay		10 µM	13%
COc1cc(NC(C)CCCN)c2ncccc2c1 (centres unmarked)	KMT5A	cell-free assay		10 µM	28%
COc1cc(NC(C)=O)c(Cl)cc1C(=O)Nc1nccs1	Androgen receptor (AR, Homo sapiens, UniProt P10275)	cell-free assay		10 µM	-19.5%
CCN1CCN(Cc2ccc(NC(=O)c3ccc(C)c(/C=C/c4cnc5[nH]ccc5c4OC)c3)cc2C(F)(F)F)CC1	Serine/threonine-protein kinase greatwall (MASTL, Homo sapiens, UniProt Q96GX5)	target engagement in cells, inhibitor, chemoproteomics	A-375	0.5 µM	0.239%
CCCCCCCCCCCCCCCc1cccc(O)c1C(=O)O	Histone acetyltransferase p300 (EP300, Homo sapiens, UniProt Q09472)	enzyme activity, inhibitor, fluorescence		52 µM	~60%
Cc1cc(-c2ccc(/N=N/c3ccc4c(S(=O)(=O)O)cc(S(=O)(=O)O)c(N)c4c3O)c(C)c2)ccc1/N=N/c1ccc2c(S(=O)(=O)O)cc(S(=O)(=O)O)c(N)c2c1O	KMT5A	cell-free assay		10 µM	78%
O=C1N=C(N2CCCCN2)S/C1=C\c1ccc(F)cc1O	CCKAR	ligand displacement, radioligand		10 µM	10%
COc1ccc(C(=O)c2coc3c2C(=O)C(=O)C(Cl)=C3)cc1	Peptide deformylase, mitochondrial (Homo sapiens, UniProt Q9HBH1)	enzyme activity, inhibitor		100 µM	≥ 100%
Cn1cncc1C1=CN(c2ncnc3[nH]cnc23)CCS1	Serine/threonine-protein kinase LATS1 (LATS1, Homo sapiens, UniProt O95835)	enzyme activity, inhibitor, radiometric		50 nM	35%
O=C1C=C2CC3(O)COc4c(ccc(O)c4O)C3=C2C=C1O (centres unmarked)	KMT5A	cell-free assay		10 µM	8%
CNC(=O)c1cc(Oc2ccc(NC(=O)Nc3ccc(Cl)c(C(F)(F)F)c3)cc2)ccn1	PRKCB	enzyme activity, inhibitor		10 µM	-3%
O=C1C=CC(=O)c2c(O)cccc21	KMT5A	cell-free assay		10 µM	19%
COc1cc(-c2cc(-c3ccc(N4CCNCC4)cc3)cnc2N)cc(OC)c1OC	Tyrosine-protein kinase ABL1 (ABL1, Homo sapiens, UniProt P00519, E255K)	enzyme activity, inhibitor		0.1 µM	74%
O=c1c(O)cccc2c([C@H]3Oc4cc(O)cc(O)c4C[C@H]3O)cc(O)c(O)c12	KMT5A	cell-free assay		10 µM	3%
CSc1nc(C)c(-c2ccnc(Nc3ccc(N4CCOCC4)cc3)c2)[nH]1	PRKCB	enzyme activity, inhibitor		10 µM	1.3%
O=C(O)CCCCCCCCCCCC[C@@H]1C=CCC1	KMT5A	cell-free assay		10 µM	-10%
CCN(CC)CCNC(=O)c1c(C)[nH]c(/C=C2\C(=O)Nc3ccc(F)cc32)c1C	cAMP-dependent protein kinase catalytic subunit alpha (PRKACA, Bos taurus, UniProt P00517)	enzyme activity, inhibitor		0.3 µM	0%
CN(C)c1ccc2nc3ccc(=[N+](C)C)cc-3sc2c1	KMT5A	cell-free assay		10 µM	43%
CCCS(=O)(=O)Nc1ccc(F)c(C(=O)c2c[nH]c3ncc(-c4ccc(Cl)cc4)cc23)c1F	PRKCB	enzyme activity, inhibitor		1 µM	< 20%
